How the values were obtained:
[1] = n-Octanol-water partition coefficient, log P of the compound at pH 7.4 by shake flask method; type: physicochemical
[2] = Ratio of permeability from apical to basal side of MDCK2 cells expressing MDR1 assessed as fraction of mass extracted by methanol wash at 5 uM in presence of LSN 335984 to permeability from apical to basal side of MDCK2 cells expressing MDR1 assessed as fraction of mass extracted by methanol wash at 5 uM in absence of LSN 335984; type: ADME, cell-based, Canis lupus familiaris; conditions: dog, mdck-ii
Summary of the method: (§1)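 MDCKII-MDR1 cells on Transwell polycarbonate filters (50,000 cells cm−2), used day 6. 5 μM compound added to donor chamber (AB or BA). Donor and receiver sampled after 1 h at 37 °C with nutation. Cell-associated fraction taken by methanol extraction of monolayer after AB flux. Quantified by LC-MS/MS. ±SD.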

[3] = Permeability from apical to basal side of MDCK2 cells expressing MDR1 assessed as fraction of mass extracted by methanol wash at 5 uM after 1 hr by LC-MS/MS analysis in presence of LSN 335984; type: ADME, cell-based, Canis lupus familiaris; conditions: dog, mdck-ii; summary of the method: as §1
[4] = Permeability from apical to basal side of MDCK2 cells expressing MDR1 assessed as fraction of mass extracted by methanol wash at 5 uM after 1 hr by LC-MS/MS analysis; type: ADME, cell-based, Canis lupus familiaris; conditions: dog, mdck-ii; summary of the method: as §1
[5] = Ratio of permeability from basal to apical side of MDCK2 cells expressing MDR1 in absence of LSN 335984 to permeability from basal to apical side of MDCK2 cells expressing MDR1 in presence of LSN 335984; type: ADME, cell-based, Canis lupus familiaris; conditions: dog, mdck-ii; summary of the method: as §1
[6] = Permeability from basal to apical side of MDCK2 cells expressing MDR1 at 5 uM after 1 hr by LC-MS/MS analysis; type: ADME, cell-based, Canis lupus familiaris, MDCK-II; conditions: dog, MDCK-MDR1; read-out: permeability; summary of the method: as §1
[7] = Permeability from apical to basal side of MDCK2 cells expressing MDR1 at 5 uM after 1 hr by LC-MS/MS analysis; type: ADME, cell-based, Canis lupus familiaris, MDCK-II; conditions: dog, MDCK-MDR1; read-out: permeability; summary of the method: as §1
[8] = target: T1, ATP-dependent translocase ABCB1 (Homo sapiens, UniProt P08183); test: Inhibition of MDR1 transfected in MDCK2 cells assessed as inhibition of [3H]vinblastine efflux incubated for 30 mins prior to [3H]vinblastine addition by scintillation counting; type: cell-based, MDCK-II
T1 sequence (P08183 whole entry): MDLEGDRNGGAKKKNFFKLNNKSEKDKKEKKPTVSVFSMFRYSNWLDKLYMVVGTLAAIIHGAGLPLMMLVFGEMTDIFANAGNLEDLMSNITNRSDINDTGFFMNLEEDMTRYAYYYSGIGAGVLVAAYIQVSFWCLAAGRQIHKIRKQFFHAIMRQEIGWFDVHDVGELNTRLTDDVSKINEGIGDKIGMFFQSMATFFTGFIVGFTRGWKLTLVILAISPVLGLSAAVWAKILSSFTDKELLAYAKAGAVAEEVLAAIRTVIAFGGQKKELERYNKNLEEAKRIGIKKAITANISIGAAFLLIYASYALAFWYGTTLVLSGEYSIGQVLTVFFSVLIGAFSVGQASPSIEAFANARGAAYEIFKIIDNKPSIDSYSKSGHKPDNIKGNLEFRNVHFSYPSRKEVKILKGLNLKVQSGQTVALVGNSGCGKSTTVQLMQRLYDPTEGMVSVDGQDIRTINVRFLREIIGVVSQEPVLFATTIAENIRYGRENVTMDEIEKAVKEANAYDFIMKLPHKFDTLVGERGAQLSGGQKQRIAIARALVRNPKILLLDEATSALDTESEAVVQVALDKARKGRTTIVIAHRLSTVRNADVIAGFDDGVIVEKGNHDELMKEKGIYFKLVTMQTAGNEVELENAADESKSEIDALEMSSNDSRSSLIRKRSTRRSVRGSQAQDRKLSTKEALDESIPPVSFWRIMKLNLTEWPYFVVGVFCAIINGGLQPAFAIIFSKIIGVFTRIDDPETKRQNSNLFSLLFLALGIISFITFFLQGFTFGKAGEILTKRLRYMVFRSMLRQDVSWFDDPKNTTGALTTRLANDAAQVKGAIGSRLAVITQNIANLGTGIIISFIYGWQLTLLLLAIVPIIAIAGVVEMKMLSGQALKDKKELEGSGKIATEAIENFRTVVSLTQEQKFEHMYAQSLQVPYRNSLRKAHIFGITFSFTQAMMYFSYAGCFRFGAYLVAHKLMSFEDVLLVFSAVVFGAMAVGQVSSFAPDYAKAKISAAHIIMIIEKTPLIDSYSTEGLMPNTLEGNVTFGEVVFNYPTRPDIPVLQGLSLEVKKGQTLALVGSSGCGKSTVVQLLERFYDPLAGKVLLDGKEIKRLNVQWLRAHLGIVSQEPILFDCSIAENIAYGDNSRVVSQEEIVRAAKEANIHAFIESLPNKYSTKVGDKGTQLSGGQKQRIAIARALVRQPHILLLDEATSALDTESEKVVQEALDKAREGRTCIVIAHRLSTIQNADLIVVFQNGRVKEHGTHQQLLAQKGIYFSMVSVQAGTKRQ
Summary of the method: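 Transwell MDCKII-MDR1 monolayers on day 6, rinsed 10 min in DPBSH at 37 °C. Conditioned with compound at 1 × 10−10 to 1 × 10−5 M in BSA/DPBSH. [3H]-vinblastine added to the basolateral side. Apical buffer replaced every 10 min, and apical [3H] counted by scintillation. IC50 calculated from the curve.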

[9] = target: T2, P-gp (MDR1, ABCB1) (Homo sapiens, UniProt P08183); test: Inhibition of MDR1 transfected in MDCK2 cells assessed as increase in calcein AM uptake at 2.5*10^-5 M incubated for 30 mins prior to calcein AM influx measured after 20 mins by fluorimetric analysis relative to LSN 335984; type: cell-based, MDCK-II; conditions: dog, MDCK2 cells transfected with MDR1, probe calcein AM
T2 sequence (P08183 whole entry): as above
Summary of the method: (§2)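 MDCKII-MDR1 cells (passage 16-42) seeded 40,000 cells/well, used day 4. Washed with DPBS plus 10−2 M Hepes pH 7.4, then incubated 30 min at 37 °C with compound in this buffer with 4.3 mg mL−1 BSA. Compound solution then replaced with one also holding 0.5 μg mL−1 calcein AM, 20 min more.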

[10] = target: T2, P-gp (MDR1, ABCB1); test: Inhibition of MDR1 transfected in MDCK2 cells assessed as increase in calcein AM uptake at 5*10^-6 M incubated for 30 mins prior to calcein AM influx measured after 20 mins by fluorimetric analysis relative to LSN 335984; type: cell-based, MDCK-II; conditions: dog, MDCK2 cells transfected with MDR1, probe calcein AM; summary of the method: as §2
[11] = target: T1, ATP-dependent translocase ABCB1; test: Inhibition of MDR1 transfected in MDCK2 cells assessed as increase in calcein AM uptake incubated for 30 mins prior to calcein AM influx measured after 20 mins by fluorimetric analysis; type: cell-based, MDCK-II
[12] = target: T1, ATP-dependent translocase ABCB1; test: Inhibition of human His10-tagged P-gp ATPase activity expressed in BHK cells assessed as verapamil-induced inorganic phosphate release incubated for 15 mins prior to verapamil addition by spectrophotometric analysis; type: cell-based
Summary of the method: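 P-gp-His10 stably expressed in BHK cells, Ni-chelate purified and mixed 1:1 with 10 mg/ml sheep brain phosphatidylethanolamine. Pre-incubated with compound 15 min at 20 °C. […] Released inorganic phosphate measured.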

[13] = target: P-gp (ABCB1) ATPase activity (Homo sapiens, UniProt P08183); test: Binding affinity to human His10-tagged P-gp expressed in BHK cells assessed as induction of ATPase activity measured as inorganic phosphate release by spectrophotometric analysis relative to control; type: cell-based; conditions: read-out: FC
P-gp (ABCB1) ATPase activity, sequence (P08183 whole entry): as above

**Q.** With `CN(C)c1ccc2c(-c3ccc(C(=O)N4CCCCC4)s3)c3ccc(=[N+](C)C)cc-3sc2c1` as the compound, how does the logD [1] read?
**A.** 1.5

**Q.** Which Ratio [2] does the source give for `CN1CCC(C)(C)c2cc3c(-c4ccc(C(=S)N5CCCCC5)s4)c4ccc(=[N+](C)C)cc-4sc3cc21.F[P-](F)(F)(F)(F)F` here?
**A.** 1.8

**Q.** What about the permeability [3] of the same compound?
**A.** 62%

**Q.** And the permeability [4]?
**A.** 34%

**Q.** And the Ratio [5]?
**A.** 170

**Q.** And the Papp B→A at 1 h, 5 µM [6]?
**A.** 3.4 ×10⁻⁶ cm/s

**Q.** And the Papp A→B at 1 h, 5 µM [7]?
**A.** ≤ 0.1 ×10⁻⁶ cm/s

**Q.** What about the logD [1] of the same compound?
**A.** 2.6

**Q.** And the IC50 [8]?
**A.** 8.9 µM

**Q.** And the inhibition at 20 min, 25 µM [9]?
**A.** 64%

**Q.** What about the inhibition at 20 min, 5 µM [10] of the same compound?
**A.** 0%

**Q.** And the IC50 [11]?
**A.** 9.3 µM

**Q.** What about the IC50 [12] of the same compound?
**A.** 1.7 µM

**Q.** And the fold induction [13]?
**A.** < 2

**Q.** With `CCN(CC)C(=O)c1ccc(-c2c3ccc(=[N+](C)C)cc-3sc3c4c5c(cc23)CCCN5CCC4)s1.F[P-](F)(F)(F)(F)F` as the compound, how does the Ratio [2] read?
**A.** 4.8

**Q.** What about the permeability [3] of the same compound?
**A.** 28%

**Q.** And the permeability [4]?
**A.** 5.8%

**Q.** What about the Ratio [5] of the same compound?
**A.** 12

**Q.** And the Papp B→A at 1 h, 5 µM [6]?
**A.** 21 ×10⁻⁶ cm/s

**Q.** And the Papp A→B at 1 h, 5 µM [7]?
**A.** ≤ 0.1 ×10⁻⁶ cm/s

**Q.** And the logD [1]?
**A.** 1.9

**Q.** And the inhibition at 20 min, 25 µM [9]?
**A.** 41%

**Q.** What about the inhibition at 20 min, 5 µM [10] of the same compound?
**A.** 0%

**Q.** What about the IC50 [11] of the same compound?
**A.** 10 µM

**Q.** What about the fold induction [13] of the same compound?
**A.** 5.6

**Q.** Which results are given for `CCN(CC)C(=S)c1ccc(-c2c3ccc(=[N+](C)C)cc-3sc3cc4c(cc23)C(C)(C)CCN4C)s1.F[P-](F)(F)(F)(F)F`?
**A.** Ratio [2]: 1.2; permeability [3]: 64%; permeability [4]: 52%; Ratio [5]: 69; Papp B→A at 1 h, 5 µM [6]: 6.9 ×10⁻⁶ cm/s; Papp A→B at 1 h, 5 µM [7]: ≤ 0.1 ×10⁻⁶ cm/s; logD [1]: 2.7; IC50 [8]: 8.7 µM; inhibition at 20 min, 25 µM [9]: 64%; inhibition at 20 min, 5 µM [10]: 0%; IC50 [11]: 8.8 µM; fold induction [13]: 4.3

**Q.** What does the source list for `CCN(CC)C(=S)c1ccc(-c2c3ccc(=[N+](C)C)cc-3sc3cc(N(C)C)ccc23)s1.F[P-](F)(F)(F)(F)F`?
**A.** Ratio [2]: 5.1; permeability [3]: 56%; permeability [4]: 11%; Ratio [5]: 41; Papp B→A at 1 h, 5 µM [6]: 21 ×10⁻⁶ cm/s; Papp A→B at 1 h, 5 µM [7]: ≤ 0.1 ×10⁻⁶ cm/s; logD [1]: 1.2; inhibition at 20 min, 25 µM [9]: 3%; inhibition at 20 min, 5 µM [10]: 0%; IC50 [11]: 14 µM; fold induction [13]: 12.1

**Q.** What does the source list for `CCN(CC)C(=O)c1ccc(-c2c3ccc(=[N+](C)C)cc-3sc3cc4c(cc23)C(C)(C)CCN4C)s1.F[P-](F)(F)(F)(F)F`?
**A.** Ratio [2]: 3.3; permeability [3]: 33%; permeability [4]: 10%; Ratio [5]: 14; Papp B→A at 1 h, 5 µM [6]: 37 ×10⁻⁶ cm/s; Papp A→B at 1 h, 5 µM [7]: ≤ 0.1 ×10⁻⁶ cm/s; logD [1]: 1.4; IC50 [8]: 8 µM; inhibition at 20 min, 25 µM [9]: 64%; inhibition at 20 min, 5 µM [10]: 0%; IC50 [11]: 7.1 µM; fold induction [13]: 4.7

**Q.** For `C[N+](C)=c1ccc2c(-c3ccc(C(=O)N4CCCCC4)s3)c3cc4c5c(c3sc-2c1)CCCN5CCC4.F[P-](F)(F)(F)(F)F`, which Ratio [2] is on record?
**A.** 6.1

**Q.** What about the permeability [3] of the same compound?
**A.** 42%

**Q.** And the permeability [4]?
**A.** 6.9%

**Q.** And the Ratio [5]?
**A.** 27

**Q.** And the Papp B→A at 1 h, 5 µM [6]?
**A.** 22 ×10⁻⁶ cm/s

**Q.** And the Papp A→B at 1 h, 5 µM [7]?
**A.** ≤ 0.1 ×10⁻⁶ cm/s

**Q.** And the logD [1]?
**A.** 1.4

**Q.** And the inhibition at 20 min, 25 µM [9]?
**A.** 41%

**Q.** And the inhibition at 20 min, 5 µM [10]?
**A.** 0%

**Q.** And the IC50 [11]?
**A.** 56 µM

**Q.** What about the fold induction [13] of the same compound?
**A.** 4.1

**Q.** With `CCN(CC)C(=O)c1ccc(-c2c3ccc(=[N+](C)C)cc-3sc3cc(N(C)C)ccc23)s1` as the compound, how does the logD [1] read?
**A.** 1.2

**Q.** Which Ratio [2] does the source give for `CN1CCC(C)(C)c2cc3c(-c4ccc(C(=O)N5CCCCC5)s4)c4ccc(=[N+](C)C)cc-4sc3cc21.F[P-](F)(F)(F)(F)F` here?
**A.** 5.2

**Q.** And the permeability [3]?
**A.** 45%

**Q.** What about the permeability [4] of the same compound?
**A.** 8.6%

**Q.** And the Ratio [5]?
**A.** 31

**Q.** And the Papp B→A at 1 h, 5 µM [6]?
**A.** 23 ×10⁻⁶ cm/s

**Q.** What about the Papp A→B at 1 h, 5 µM [7] of the same compound?
**A.** ≤ 0.1 ×10⁻⁶ cm/s

**Q.** What about the logD [1] of the same compound?
**A.** 1.7

**Q.** What about the IC50 [8] of the same compound?
**A.** 5.6 µM

**Q.** And the inhibition at 20 min, 25 µM [9]?
**A.** 64%

**Q.** And the inhibition at 20 min, 5 µM [10]?
**A.** 0%

**Q.** What about the IC50 [11] of the same compound?
**A.** 13 µM

**Q.** And the IC50 [12]?
**A.** 1.1 µM

**Q.** And the fold induction [13]?
**A.** < 2

**Q.** With `C[N+](C)=c1ccc2c(-c3ccc(C(=S)N4CCCCC4)s3)c3cc4c5c(c3sc-2c1)CCCN5CCC4.F[P-](F)(F)(F)(F)F` as the compound, how does the permeability [3] read?
**A.** 64%

**Q.** And the permeability [4]?
**A.** 31%

**Q.** And the Papp B→A at 1 h, 5 µM [6]?
**A.** 8.3 ×10⁻⁶ cm/s

**Q.** And the Papp A→B at 1 h, 5 µM [7]?
**A.** ≤ 0.1 ×10⁻⁶ cm/s

**Q.** And the inhibition at 20 min, 25 µM [9]?
**A.** 41%

**Q.** And the inhibition at 20 min, 5 µM [10]?
**A.** 0%

**Q.** With `CCN(CC)C(=S)c1ccc(-c2c3ccc(=[N+](C)C)cc-3sc3c4c5c(cc23)CCCN5CCC4)s1.F[P-](F)(F)(F)(F)F` as the compound, how does the Ratio [2] read?
**A.** 1.8

**Q.** And the permeability [3]?
**A.** 45%

**Q.** What about the permeability [4] of the same compound?
**A.** 25%

**Q.** What about the Ratio [5] of the same compound?
**A.** 24

**Q.** And the Papp B→A at 1 h, 5 µM [6]?
**A.** 6.5 ×10⁻⁶ cm/s

**Q.** What about the Papp A→B at 1 h, 5 µM [7] of the same compound?
**A.** ≤ 0.1 ×10⁻⁶ cm/s

**Q.** And the logD [1]?
**A.** 1.7

**Q.** What about the inhibition at 20 min, 25 µM [9] of the same compound?
**A.** 41%

**Q.** What about the inhibition at 20 min, 5 µM [10] of the same compound?
**A.** 0%

**Q.** What about the IC50 [11] of the same compound?
**A.** 9.6 µM

**Q.** What about the fold induction [13] of the same compound?
**A.** 4.6

— ChEMBL document CHEMBL2203082, “Thiorhodamines containing amide and thioamide functionality as inhibitors of the ATP-binding cassette drug transporter P-glycoprotein (ABCB1)” (Bioorg Med Chem, 2012)
